The test system of the test is Plasmodium yoelii. Nature of the test: NOVARTIS: Antimalarial liver stage activity measured as reduction in Plasmodium yoelii schizont area in HepG2-A16-CD81 cells by immuno-fluorescence, and median schizont size at 10uM compound concentration. Type of test: functional, organism-based. The conditions noted are these: for IC50: Plasmodium yoelii, HepG2-A16-CD81. In short, it runs like this: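 Host and parasite nuclei stained with Hoechst 33342, parasites with αPyHSP70 antibody; 25 images per well by high-content imaging; median parasite (schizont) area measured by automated image analysis, ~50 schizonts per experiment, two or more independent experiments.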

Some results are limits rather than exact numbers.

One may read the IC50 as the point on the concentration scale where inhibition reaches its midpoint. A high value points to a need for much substance.

In the case of `CCCCC(CC)C(=O)N1CCN(C(CC)c2nc3ccccc3c(=O)n2C)CC1` (centres undefined), the IC50 was found to be 231 nM.

On to `CCOC(=O)c1c(CSc2ccccc2)oc2cc(CN(C)C)c(O)c(Cl)c12`, for which the Schizont size turned out to be 188.08 um and half-maximal inhibition (IC50) required 7200 nM.

For the molecule `O=C(NC(=C(Cl)Cl)[P+](c1ccccc1)(c1ccccc1)c1ccccc1)c1ccc(F)cc1`, the Schizont size worked out at 26.93 um and the IC50 was found to be 14.5 nM.

Molecule `COc1ccc(CN2CCOc3ccc(C(C)(O)CN(C)C)cc3C2)cc1C` (centres undefined) yielded a Schizont size of 87.05 um and an IC50 of 67.5 nM.

On to `COc1ccccc1Nc1nc(NCc2ccccc2)c2ccccc2n1.Cl`, for which the Schizont size was determined as 40.29 um and the IC50 is 91.3 nM.

Regarding `COc1cc(C(=O)NCCc2ccccn2)ccc1OC1CCN(CC(c2ccccc2)c2ccccc2)CC1`, it took 1280 nM to reach half-maximal inhibition (IC50).

The molecule `C[C@@H]1C[C@@H]([C@H](O)CC2CC(=O)NC(=O)C2)C(=O)[C@@H](C)C1` [CYCLOHEXIMIDE] displayed a Schizont size of 14.61 um and an IC50 of 78.1 nM.

Consider `Cc1ccc2cc(C)c(Nc3ccc(Cl)cc3)nc2c1`, for which the Schizont size was 42.06 um and the midpoint of inhibition, the IC50, lay at 148 nM.

Regarding `CCN(CC)CCN(Cc1cc2ccc(C)cc2[nH]c1=O)C(=S)NC(C)c1ccccc1` (centres undefined), the Schizont size is reported as 66.17 um and the IC50 was 883 nM.

As for `Cc1ccc(-n2c(-c3ccccc3)cc(C=NNC(=O)c3cccc(-n4c(C)ccc4C)c3)c2-c2ccccc2)cc1`, the Schizont size was 30.06 um and the IC50 amounted to 47.9 nM.

As to `CCCN(CCC)CCCNc1ccc(C(=O)Nc2ccc(C)c(F)c2)cc1[N+](=O)[O-]`, the Schizont size was 83.5 um and the IC50 was determined as 646 nM.

Molecule `O=C(NC1CC1)C1CCN(c2cccc3c2C(=O)N(Cc2cccc(C(F)(F)F)c2)C3=O)CC1` showed a Schizont size of 24.01 um and an IC50 of 29.3 nM.

The molecule `[Cl-].c1ccc(Cc2cc[n+](Cc3ccccc3)cc2)cc1` had a Schizont size of 127.34 um and an IC50 of 4520 nM.

In turn, `Oc1cccc2ccc[n+](CC(O)Cn3c4ccccc4c4ccccc43)c12.[Cl-]` (centres undefined) gave a Schizont size of 49.37 um and an IC50 of 311 nM.

In turn, `Cc1ccc2nc3nc4c(C)cccc4c(N)c3cc2c1` came in with a Schizont size of 22.23 um and an IC50 of 47.4 nM.

On to `CCOc1ccc2[nH]c(=O)c(CN(CCN(CC)CC)C(=S)NCCCN(CC)CC)cc2c1`, for which the Schizont size is given as 120.76 um and the midpoint of inhibition, the IC50, lay at 2170 nM.

Molecule `CCc1ccccc1N=C1c2c(cccc2[N+](=O)[O-])C(=O)C1C(C)=O` (centres undefined) returned a Schizont size of 83.4 um and an IC50 of 2030 nM.

`Cc1cc(Nc2cccc(F)c2)nc(NCc2ccccc2)n1` gave a Schizont size of 73.06 um and an IC50 of 1110 nM.

Molecule `COc1ccc2[nH]c3ccccc3c(=O)c2c1` gave a Schizont size of 30.27 um and an IC50 of 135 nM.

Molecule `CC[C@H]1CN2CCc3cc(OC)c(OC)cc3[C@@H]2C[C@@H]1C[C@H]1NCCc2cc(OC)c(OC)cc21` [EMETINE] yielded a Schizont size of 26.51 um and an IC50 of 7.49 nM.

For the molecule `CCOC(=O)c1ccc(NCc2c(C)[nH]c3ccccc3c2=O)cc1`, the Schizont size came to 18.27 um and the IC50 came to 137 nM.

In the case of `COc1cccc(NC(=O)c2ccc(NCCCN3CC(C)CC(C)C3)c([N+](=O)[O-])c2)c1` (centres undefined), the Schizont size stood at 87.57 um and the IC50 was 437 nM.

Consider `NCC(=O)N1CCn2c(nc(-c3ccccc3)c2Nc2ccc3c(c2)OCO3)C1`, for which it took 221 nM to reach half-maximal inhibition (IC50).

`CCN(CC)CCCNc1nc2cc(OC)c(OC)cc2c2nc(-c3ccccc3)nn12` displayed a Schizont size of 52.61 um and an IC50 of 327 nM.

The molecule `C/C=C/[P+](c1ccccc1)(c1ccccc1)c1ccccc1` displayed a Schizont size of 26.09 um and an IC50 of 49.4 nM.

`CC1(C)N=C(N)N=C(N)N1c1ccc(Oc2ccc(Cl)cc2)c(Cl)c1.Cl` registered a Schizont size of 27.76 um and an IC50 of 73 nM.

`FC(F)(F)c1ccccc1NC(=S)N1CCCN(c2nc3ccc(Cl)cc3s2)CC1` came in with a Schizont size of 91.85 um and an IC50 of 1620 nM.

On to `CN(C)c1ccc(C(=Cc2cc(-c3ccccc3)cc(-c3ccccc3)[o+]2)c2ccc(N(C)C)cc2)cc1`, for which the Schizont size is given as 26.72 um and half-maximal inhibition (IC50) was put at 51.9 nM.

With `Cc1ccc(Nc2nc(NCc3ccccc3)c3ccccc3n2)cc1`, the Schizont size worked out at 31.73 um and 278 nM corresponded to half-maximal inhibition (IC50).

`CCOC(=O)c1cnc2c3c(ccc2c1O)CCCC3` had a Schizont size of 26.2 um and an IC50 of 10.8 nM.

As for `C=CC[N+]1(CC#Cc2cccc3ccccc23)CCCCC1.[Br-]`, the Schizont size is on record as 80.06 um and it took 908 nM to reach half-maximal inhibition (IC50).

Molecule `c1ccc2cc3c(N4CCN(CCN5CCN(c6ccnc7cc8ccccc8cc67)CC5)CC4)ccnc3cc2c1` had a Schizont size of 135.69 um and an IC50 of 2910 nM.

On to `Cc1oc2c(c1C(=O)NC1CCS(=O)(=O)C1)C(=O)c1ccccc1C2=O` (centres undefined), for which the Schizont size was 17.54 um and the IC50 stood at 2.29 nM.

As for `CCOc1ccc(Nc2nc(NCc3ccccc3)c3ccccc3n2)cc1.Cl`, the Schizont size is 23.69 um and the IC50 was determined as 480 nM.

The molecule `CCCCCc1c(C)c(C#N)c2nc3ccccc3n2c1NCCN(CC)CC` showed a Schizont size of 74 um and an IC50 of 702 nM.

Molecule `CCSc1ccc2ccccc2[n+]1CC.[I-]` had a Schizont size of 209.06 um and a concentration for half-maximal inhibition (IC50) of more than 10000 nM.

In turn, `CC(c1nc2ccccc2c(=O)n1C)N1CCN(C(=O)C(C)(C)C)CC1` (centres undefined) gave an IC50 of 492 nM.

As for `CCOc1ccc2ncc(S(=O)(=O)c3ccc(OC)cc3)c(N3CCN(C)CC3)c2c1`, the Schizont size came out at 63.67 um and the IC50 came out at 10.7 nM.

Consider `CC[n+]1c(C=C2C=C(C)OC(C)=C2)sc2ccccc21.[Cl-]`, for which the Schizont size was determined as 25.36 um and the IC50 was 245 nM.

Molecule `COc1ccc(Nc2cc(C)nc(NCc3ccccc3)n2)cc1` showed a Schizont size of 57.82 um and an IC50 of 636 nM.

Molecule `CCCCc1c(CCC)c(=N)c2ccccc2n1C.I` had a Schizont size of 58.14 um and an IC50 of 244 nM.

In the case of `Cc1ccccc1N=Nc1ccc(NC(=O)c2ccco2)c(C)c1`, the Schizont size came out at 51.87 um and the IC50 is 300 nM.

As for `COC(OC)C(C)=NNC(N)=S`, the Schizont size was found to be 78.8 um and the IC50 amounted to 4.93 nM.

The molecule `CCCCSc1oc(C)nc1[P+](c1ccccc1)(c1ccccc1)c1ccccc1` returned a Schizont size of 22.13 um and an IC50 of 82.1 nM.

Take `CN(C)CCCN(Cc1cc2cc3c(cc2[nH]c1=O)OCO3)C(=S)Nc1cccc(Cl)c1`: the Schizont size is listed as 60.22 um and the IC50 came out at 818 nM.

As to `CCCn1c(-c2cccc(Br)c2)nc2ccccc21`, the Schizont size was 198.63 um and the IC50 was more than 8910 nM.

As for `CCCN(C(=O)Nc1c(C(C)C)cccc1C(C)C)C(CC)c1nc2ccccc2c(=O)n1-c1cccc(C)c1` (centres undefined), 6300 nM corresponded to half-maximal inhibition (IC50).

`CC(Oc1ccc(Cl)cc1Cl)c1nc(-c2ccc(NC(=O)c3ccco3)cc2)no1` (centres undefined) registered a Schizont size of 28.18 um and an IC50 of 154 nM.

Regarding `CCN1CCN(c2c(C(=O)c3ccccc3)cnc3cc(OC)c(OC)cc23)CC1`, the Schizont size is 89.76 um and 367 nM corresponded to half-maximal inhibition (IC50).

`COc1cccc(N2C(N)=NC(N)=NC2(C)C)c1.Cl` yielded a Schizont size of 38.1 um and a concentration for half-maximal inhibition (IC50) of 29.5 nM.

For the molecule `CC[n+]1c(/C=C/C=C2\N(C)c3ccccc3C2(C)C)n(Cc2ccccc2)c2ccccc21`, the Schizont size is reported as 13.99 um and 6.76 nM corresponded to half-maximal inhibition (IC50).

Turning to `O=[N+]([O-])c1cccc(C(Nc2nccs2)c2ccc3cccnc3c2O)c1` (centres undefined), the Schizont size is 43.42 um and the half-maximal inhibitory concentration (IC50) stood at 358 nM.

As to `Cc1nc2c(C)cccc2c(O)c1CC=C(Cl)Cl`, the Schizont size came to 31.21 um and the IC50 was determined as 169 nM.

For the molecule `O=C(c1cnsn1)N1CCCC(COc2cccc(CN3CCC(Cc4ccccc4)CC3)c2)C1` (centres undefined), the Schizont size is listed as 69.41 um and half-maximal inhibition (IC50) required 609 nM.

On to `CCCCc1c(C)nc2ccc(Br)cc2c1O`, for which the Schizont size came out at 25.99 um and 64.7 nM corresponded to half-maximal inhibition (IC50).

Take `O=[N+]([O-])c1ccc(N2CCCN(C(=S)Nc3ccc(F)cc3Br)CC2)nc1`: the Schizont size was found to be 120.24 um and half-maximal inhibition (IC50) required 4620 nM.

On to `COc1cc(OC)c(NC(=O)C2c3ccccc3C(=O)N(C)C2c2ccc(OC)c(OC)c2)cc1Cl` (centres undefined), for which the Schizont size was 165.85 um and the IC50 was more than 9130 nM.

`CC(=O)Nc1cccc(-c2cncc(-c3ccc(C(=O)O)cc3)n2)c1`: the IC50 was more than 10000 nM.

For the molecule `O=C(Nc1ccc(Oc2cccc(Oc3ccc(NC(=O)c4ccc(Br)o4)cc3)c2)cc1)c1ccc(Br)o1`, the Schizont size is listed as 18.79 um and the IC50 was 433 nM.

`O=C(c1cccc(Cl)c1)N1CCN(c2ccc([N+](=O)[O-])c(NC3CC3)c2)CC1` registered a Schizont size of 102.71 um and an IC50 of 3200 nM.

`Cc1c(Cl)cccc1N1C(=O)C2C3c4ccccc4C(c4ccccc43)C2C1=O` (centres undefined) registered a Schizont size of 158.75 um and an IC50 of more than 10000 nM.

For `CCCCNC(=O)C(CC)Sc1nnc(-c2ccc(C)cc2)c(-c2ccc(C)cc2)n1` (centres undefined), the Schizont size stood at 31 um and the IC50 was determined as 291 nM.

The molecule `N#CCSc1nc2ccccc2c2nc(CCc3c[nH]c4ccccc34)nn12` came in with a Schizont size of 221.17 um and an IC50 of more than 10000 nM.

With `CCCCCC[n+]1ccccc1C=Cc1ccc(N(C)C)cc1.[I-]`, the Schizont size is reported as 16.8 um and the IC50 was found to be 55.9 nM.

In turn, `CCN1C(=O)N(CC)C(NNC(N)=S)C1NNC(N)=S` (centres undefined) showed a Schizont size of 103.75 um and an IC50 of 68.6 nM.

The values are drawn from ChEMBL document CHEMBL1789904, “Imaging of Plasmodium liver stages to drive next-generation antimalarial drug discovery” (Science, 2011).
